Active and inactive are the calls of the source. No cut-off for these calls is given here.
Each molecule was assayed on HCT-116 (assay: Cytotoxicity against human HCT116 cells after 72 hrs by calcein-AM assay). Details: HCT-116, 72 h.
Type: functional, cell-based
`CC(C)(C)[C@H](NC(=O)c1cc(Cl)ccc1O)C(=O)Nc1cccc(C(F)(F)F)c1` was tested, and the IC50 was 5.4 µM.

Each molecule was assayed on K562 (assay: Cytotoxicity against human K562 cells after 72 hrs by calcein-AM assay). Details: K562, 72 h.
Type: functional, cell-based
`CC(C)[C@@H](NC(=O)c1cc(Cl)ccc1O)C(=O)Nc1cccc(Cl)c1` was tested, and the IC50 was over 10 µM. Work on `O=C(N[C@@H](Cc1ccccc1)C(=O)Nc1ccc(Cl)cc1)c1cc(Cl)ccc1O` yielded an IC50 of over 10 µM. Work on `O=C(N[C@@H](Cc1ccccc1)C(=O)Nc1ccc(Cl)c(Cl)c1)c1ccc(Cl)cc1O` yielded an IC50 of over 10 µM. For `CC(C)(C)[C@H](NC(=O)c1cc(Cl)ccc1O)C(=O)Nc1cccc(C(F)(F)F)c1`, the IC50 was 5.9 µM.

The molecules below were run on G-361 (assay: Cytotoxicity against human G361 cells after 72 hrs by calcein-AM assay). Details: G-361, 72 h.
Type: functional, cell-based
`CC(C)(C)[C@H](NC(=O)c1cc(Cl)ccc1O)C(=O)Nc1cccc(C(F)(F)F)c1` gave an IC50 of 8.3 µM.

What follows are molecules tested on HOS (assay: Cytotoxicity against human HOS cells after 72 hrs by calcein-AM assay). Details: not given.
Type: functional, cell-based
Work on `CC(C)(C)[C@H](NC(=O)c1cc(Cl)ccc1O)C(=O)Nc1cccc(C(F)(F)F)c1` yielded an IC50 of 7.8 µM.

Each molecule was assayed on MCF7 (assay: Cytotoxicity against human MCF7 cells after 72 hrs by calcein-AM assay). Details: MCF7, 72 h.
Type: functional, cell-based
Work on `CC(C)[C@@H](NC(=O)c1cc(Cl)ccc1O)C(=O)Nc1cccc(Cl)c1` yielded an IC50 of over 10 µM. `O=C(N[C@@H](Cc1ccccc1)C(=O)Nc1ccc(Cl)cc1)c1cc(Cl)ccc1O` gave an IC50 of 7.9 µM. With `O=C(N[C@@H](Cc1ccccc1)C(=O)Nc1ccc(Cl)c(Cl)c1)c1ccc(Cl)cc1O` the IC50 was 7.3 µM. `CC(C)(C)[C@H](NC(=O)c1cc(Cl)ccc1O)C(=O)Nc1cccc(C(F)(F)F)c1` showed an IC50 of 8.8 µM.

The molecules below were run on HeLa (assay: Cytotoxicity against human HeLa cells after 72 hrs by calcein-AM assay). Details: not given.
Type: functional, cell-based
For `CC(C)(C)[C@H](NC(=O)c1cc(Cl)ccc1O)C(=O)Nc1cccc(C(F)(F)F)c1`, the IC50 was 6.5 µM.

These molecules were tested on G-361 (assay: Induction of apoptosis in human G361 cells assessed as caspase-3/7 activation at 2 uM after 24 hrs by fluorescence assay relative to control). Details: not given.
Type: functional
Outline: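 G361 cells seeded at 20,000 per well overnight, then exposed 24 h to compound at 2 µM final. 3x caspase-3/7 buffer (HEPES pH 7.4, NaCl, KCl, MgCl2, EGTA, NP-40, CHAPS, sucrose, DTT, PMSF) with Ac-DEVD-AMC substrate added; incubated 37 °C, fluorescence read after 4 h at 346/442 nm; activity expressed relative to untreated cells.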
In the case of `CC(C)(C)[C@H](NC(=O)c1cc(Cl)ccc1O)C(=O)Nc1cccc(C(F)(F)F)c1`, the Activity is reported as “Active”.
